The record followed here is ChEMBL document CHEMBL5247599, “New β-arylchalcogeno amines with procognitive properties targeting Carbonic Anhydrases and Monoamine Oxidases” (Eur J Med Chem, 2022).

Assay [1] has as its target Carbonic anhydrase 14 (Homo sapiens) (UniProt Q9ULX7). Briefly: Binding affinity to human CA14 by phenol red dye based stopped flow CO2 hydration assay. The conditions noted are these: filed as activator. A digest of the protocol: (§1)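 Purified recombinant human CA isoforms. CA-catalysed CO2 hydration was followed by stopped-flow with phenol red at 557 nm, taking initial rates over 10–100 s from at least six traces of the first 5–10% of reaction. Uncatalysed rates were subtracted. Activator stocks were 0.1 mM in deionised water, diluted down to 0.1 nM in assay buffer. K_A came from non-linear least-squares Michaelis–Menten fitting.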

Assay [2] has as its target T1, Amine oxidase [flavin-containing] A (Homo sapiens, UniProt P21397).
T1 sequence (P21397 whole entry): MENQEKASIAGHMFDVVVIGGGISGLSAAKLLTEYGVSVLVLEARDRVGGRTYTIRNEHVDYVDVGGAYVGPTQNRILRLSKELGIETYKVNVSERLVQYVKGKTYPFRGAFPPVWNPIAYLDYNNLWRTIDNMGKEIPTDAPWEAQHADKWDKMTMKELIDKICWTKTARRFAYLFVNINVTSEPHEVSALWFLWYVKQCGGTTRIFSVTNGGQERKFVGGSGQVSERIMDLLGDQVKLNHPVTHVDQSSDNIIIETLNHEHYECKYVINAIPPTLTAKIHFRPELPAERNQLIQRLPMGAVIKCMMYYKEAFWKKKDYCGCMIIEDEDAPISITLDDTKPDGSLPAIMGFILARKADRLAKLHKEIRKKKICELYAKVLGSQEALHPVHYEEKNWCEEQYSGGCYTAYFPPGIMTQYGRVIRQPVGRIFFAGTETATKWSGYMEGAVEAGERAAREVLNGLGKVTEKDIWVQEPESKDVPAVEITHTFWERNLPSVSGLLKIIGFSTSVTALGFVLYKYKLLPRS
Briefly: Inhibition of human recombinant MAO-A assessed as inhibition of 4-hydroxyquinoline formation using kynuramine as substrate by fluorescence spectrophotometry analysis. A digest of the protocol:
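Recombinant human MAO-A with kynuramine as substrate. The 4-hydroxyquinoline product was quantified by fluorescence spectrophotometry, and IC50 values were determined.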

Assay [3] has as its target Carbonic anhydrase 2 (Homo sapiens) (UniProt P00918). Briefly: Binding affinity to human CA2 by phenol red dye based stopped flow CO2 hydration assay. An outline of the steps:
as §1

Assay [4] addresses T2, Amine oxidase [flavin-containing] B (Homo sapiens, UniProt P27338).
T2 sequence (P27338 whole entry): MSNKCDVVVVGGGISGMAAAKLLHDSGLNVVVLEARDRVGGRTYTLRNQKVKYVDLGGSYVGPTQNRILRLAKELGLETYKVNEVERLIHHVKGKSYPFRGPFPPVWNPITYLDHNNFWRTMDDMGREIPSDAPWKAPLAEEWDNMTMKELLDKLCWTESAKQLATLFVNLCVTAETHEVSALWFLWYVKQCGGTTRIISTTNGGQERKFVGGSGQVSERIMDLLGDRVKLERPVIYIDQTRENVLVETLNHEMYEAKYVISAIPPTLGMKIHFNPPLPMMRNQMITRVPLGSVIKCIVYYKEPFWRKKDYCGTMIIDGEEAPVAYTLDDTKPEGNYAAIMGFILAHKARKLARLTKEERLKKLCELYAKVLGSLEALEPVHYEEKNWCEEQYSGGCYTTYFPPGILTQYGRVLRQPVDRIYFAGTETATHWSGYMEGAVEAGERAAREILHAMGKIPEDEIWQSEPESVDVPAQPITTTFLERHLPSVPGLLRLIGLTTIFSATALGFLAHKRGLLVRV

In assay [5] the target is Carbonic anhydrase 9 (Homo sapiens) (UniProt Q16790). Briefly: Binding affinity to human CA9 by phenol red dye based stopped flow CO2 hydration assay. The conditions noted are these: filed as activator. An outline of the steps: as §1
Assay [6] addresses Carbonic anhydrase 12 (Homo sapiens) (UniProt O43570). Briefly: Binding affinity to human CA12 by phenol red dye based stopped flow CO2 hydration assay. The conditions noted are these: filed as activator. A digest of the protocol: as §1
For assay [7], the target named is Carbonic anhydrase 6 (Homo sapiens) (UniProt P23280). The assay is described as follows: Binding affinity to human CA6 by phenol red dye based stopped flow CO2 hydration assay. The conditions noted are these: filed as activator. A digest of the protocol:
as §1

The target of assay [8] is Carbonic anhydrase 5B, mitochondrial (Homo sapiens) (UniProt Q9Y2D0). The assay is described as follows: Binding affinity to human CA5b by phenol red dye based stopped flow CO2 hydration assay. Particulars: filed as activator. An outline of the steps:
as §1

The target of assay [9] is Carbonic anhydrase 13 (Homo sapiens) (UniProt Q8N1Q1). Briefly: Binding affinity to human CA13 by phenol red dye based stopped flow CO2 hydration assay. Particulars: filed as activator. A digest of the protocol:
as §1

Assay [10] deals with Carbonic anhydrase 5A, mitochondrial (Homo sapiens) (UniProt P35218). The assay is described as follows: Binding affinity to human CA5a by phenol red dye based stopped flow CO2 hydration assay. Particulars: filed as activator. An outline of the steps: as §1
The target in assay [11] is Carbonic anhydrase 3 (Homo sapiens) (UniProt P07451). The assay is described as follows: Binding affinity to human CA3 by phenol red dye based stopped flow CO2 hydration assay. Particulars: filed as activator. A digest of the protocol:
as §1

Assay [12] addresses Carbonic anhydrase 4 (Homo sapiens) (UniProt P22748). Briefly: Binding affinity to human CA4 by phenol red dye based stopped flow CO2 hydration assay. Particulars: filed as activator. A digest of the protocol: as §1
The target in assay [13] is Carbonic anhydrase 7 (Homo sapiens) (UniProt P43166). The assay is described as follows: Binding affinity to human CA7 by phenol red dye based stopped flow CO2 hydration assay. Particulars: filed as activator. An outline of the steps:
as §1

Assay [14] addresses Carbonic anhydrase 1 (Homo sapiens) (UniProt P00915). Briefly: Binding affinity to human CA1 by phenol red dye based stopped flow CO2 hydration assay. The conditions noted are these: filed as activator. A digest of the protocol:
as §1

A value given as a limit tells only on which side of the number the result lay.

Sequence of Carbonic anhydrase 6 (Homo sapiens) (P23280 whole entry): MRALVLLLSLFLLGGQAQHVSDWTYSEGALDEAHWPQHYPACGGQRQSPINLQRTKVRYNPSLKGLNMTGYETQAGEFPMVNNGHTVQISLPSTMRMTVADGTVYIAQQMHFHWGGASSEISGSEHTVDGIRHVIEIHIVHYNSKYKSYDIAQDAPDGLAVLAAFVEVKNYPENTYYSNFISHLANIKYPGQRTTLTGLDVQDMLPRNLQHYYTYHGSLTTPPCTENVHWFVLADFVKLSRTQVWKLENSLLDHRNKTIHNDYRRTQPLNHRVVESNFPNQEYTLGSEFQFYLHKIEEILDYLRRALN
Sequence of Carbonic anhydrase 3 (Homo sapiens) (P07451 whole entry): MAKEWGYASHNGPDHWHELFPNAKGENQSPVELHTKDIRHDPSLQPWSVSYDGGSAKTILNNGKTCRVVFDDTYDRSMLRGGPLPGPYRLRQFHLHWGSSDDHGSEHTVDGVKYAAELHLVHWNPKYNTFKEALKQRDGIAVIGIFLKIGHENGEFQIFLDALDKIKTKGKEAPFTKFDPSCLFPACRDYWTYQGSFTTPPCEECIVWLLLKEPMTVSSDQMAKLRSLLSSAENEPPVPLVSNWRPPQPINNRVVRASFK
Sequence of Carbonic anhydrase 4 (Homo sapiens) (P22748 whole entry): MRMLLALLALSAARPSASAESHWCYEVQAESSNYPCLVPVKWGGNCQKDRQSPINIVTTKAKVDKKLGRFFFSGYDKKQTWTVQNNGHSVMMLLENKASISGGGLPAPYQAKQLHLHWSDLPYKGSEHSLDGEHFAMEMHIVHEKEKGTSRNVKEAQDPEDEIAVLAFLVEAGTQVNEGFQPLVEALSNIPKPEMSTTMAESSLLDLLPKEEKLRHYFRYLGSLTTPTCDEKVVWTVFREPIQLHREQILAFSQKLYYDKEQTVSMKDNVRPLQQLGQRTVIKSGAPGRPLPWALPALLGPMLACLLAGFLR
Sequence of Carbonic anhydrase 13 (Homo sapiens) (Q8N1Q1 whole entry, looked up): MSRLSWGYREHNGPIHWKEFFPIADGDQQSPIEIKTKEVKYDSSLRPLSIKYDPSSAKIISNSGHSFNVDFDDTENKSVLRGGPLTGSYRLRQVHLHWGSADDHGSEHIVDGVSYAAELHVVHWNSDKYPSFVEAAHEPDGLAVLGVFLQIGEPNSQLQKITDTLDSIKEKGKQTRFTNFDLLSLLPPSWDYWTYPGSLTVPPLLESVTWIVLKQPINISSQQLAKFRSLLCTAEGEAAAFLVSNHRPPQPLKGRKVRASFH
Sequence of Carbonic anhydrase 7 (Homo sapiens) (P43166 whole entry): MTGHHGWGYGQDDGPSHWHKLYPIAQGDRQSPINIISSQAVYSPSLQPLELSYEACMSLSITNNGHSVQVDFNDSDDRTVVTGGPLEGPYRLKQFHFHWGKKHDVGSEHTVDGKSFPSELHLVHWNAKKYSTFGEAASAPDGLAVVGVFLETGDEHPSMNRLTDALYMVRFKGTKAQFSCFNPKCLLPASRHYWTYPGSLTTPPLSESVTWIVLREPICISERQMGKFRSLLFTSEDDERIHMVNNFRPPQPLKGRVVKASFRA
Sequence of Carbonic anhydrase 5A, mitochondrial (Homo sapiens) (P35218 whole entry): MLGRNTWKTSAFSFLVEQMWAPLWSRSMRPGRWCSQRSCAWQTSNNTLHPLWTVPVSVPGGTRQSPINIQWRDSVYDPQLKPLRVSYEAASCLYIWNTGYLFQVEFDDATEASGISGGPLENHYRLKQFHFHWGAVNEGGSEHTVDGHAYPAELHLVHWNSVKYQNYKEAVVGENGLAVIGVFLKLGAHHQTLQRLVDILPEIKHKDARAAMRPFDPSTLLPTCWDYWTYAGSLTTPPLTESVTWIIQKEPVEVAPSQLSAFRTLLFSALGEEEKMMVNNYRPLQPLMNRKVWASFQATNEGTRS
Sequence of Carbonic anhydrase 14 (Homo sapiens) (Q9ULX7 whole entry, canonical isoform): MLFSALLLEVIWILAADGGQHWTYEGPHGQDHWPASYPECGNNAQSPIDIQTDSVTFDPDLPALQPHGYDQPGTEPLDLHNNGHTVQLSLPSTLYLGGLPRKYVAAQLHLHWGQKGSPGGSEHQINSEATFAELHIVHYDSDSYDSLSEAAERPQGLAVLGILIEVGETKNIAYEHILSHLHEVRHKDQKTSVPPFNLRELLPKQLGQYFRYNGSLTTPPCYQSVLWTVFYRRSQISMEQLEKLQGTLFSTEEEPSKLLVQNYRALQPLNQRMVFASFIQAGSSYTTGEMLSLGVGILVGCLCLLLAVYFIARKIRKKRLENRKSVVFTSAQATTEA
Sequence of Carbonic anhydrase 1 (Homo sapiens) (P00915 2-261 limits assumed): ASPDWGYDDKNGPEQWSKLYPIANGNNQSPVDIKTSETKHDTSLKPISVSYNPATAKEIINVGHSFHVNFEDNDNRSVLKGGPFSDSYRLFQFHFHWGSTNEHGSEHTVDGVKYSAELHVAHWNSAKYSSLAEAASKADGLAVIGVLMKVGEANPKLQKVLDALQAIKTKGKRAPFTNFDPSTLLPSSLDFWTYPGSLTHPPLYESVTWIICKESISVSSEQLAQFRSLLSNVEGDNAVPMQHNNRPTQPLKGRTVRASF
Sequence of Carbonic anhydrase 5B, mitochondrial (Homo sapiens) (Q9Y2D0 whole entry): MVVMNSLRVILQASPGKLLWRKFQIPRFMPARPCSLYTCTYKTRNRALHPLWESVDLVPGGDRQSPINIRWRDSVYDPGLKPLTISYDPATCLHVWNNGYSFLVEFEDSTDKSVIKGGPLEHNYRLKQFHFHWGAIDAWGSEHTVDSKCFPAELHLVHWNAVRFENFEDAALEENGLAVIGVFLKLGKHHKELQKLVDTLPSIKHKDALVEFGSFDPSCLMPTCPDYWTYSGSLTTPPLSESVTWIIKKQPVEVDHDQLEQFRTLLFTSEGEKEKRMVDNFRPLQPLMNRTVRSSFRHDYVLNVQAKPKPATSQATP
Sequence of Carbonic anhydrase 12 (Homo sapiens) (O43570 whole entry): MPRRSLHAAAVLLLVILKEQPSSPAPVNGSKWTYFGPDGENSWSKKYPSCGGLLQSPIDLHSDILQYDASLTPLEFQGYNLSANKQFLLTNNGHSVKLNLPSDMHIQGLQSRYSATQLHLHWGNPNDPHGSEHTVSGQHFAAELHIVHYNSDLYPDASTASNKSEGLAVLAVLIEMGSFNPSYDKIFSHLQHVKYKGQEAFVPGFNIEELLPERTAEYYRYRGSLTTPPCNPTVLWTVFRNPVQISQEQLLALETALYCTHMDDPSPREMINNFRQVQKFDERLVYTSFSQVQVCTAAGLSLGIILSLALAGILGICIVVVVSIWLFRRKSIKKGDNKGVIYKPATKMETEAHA

As for `CC(N)CSc1ccccc1Br` (stereo unspecified), the Ka was 3.6 µM in [1]; over 100 µM in assay [3]; 56.6 µM in [5]; 46.7 µM in assay [6]; 55.9 µM in [7]; 12.8 µM in assay [8]. Besides, the Ka in assay [9] was found to be 90.9 µM; in [10], 13.3 µM; in assay [11], 70.8 µM; in [12], 2.4 µM; in [13], 23.2 µM; in assay [14], 9.5 µM. Besides, the values for the IC50 in assay [2] and in [4] were 0.724 µM and 64.8 µM, respectively.

On to `Cc1ccccc1[Se]CC(C)N` (stereo unspecified), for which the Ka in assay [1] is 4.7 µM; in assay [3] it was over 100 µM; in [5], 83.3 µM; in assay [6], 51.8 µM; in [7], 71.6 µM; in assay [8], 23.7 µM. Also, the Ka was 49.3 µM in assay [9]; 20 µM in assay [10]; 54.1 µM in [11]; 2.7 µM in assay [12]; 14.2 µM in [13]; 12.1 µM in assay [14]. Also, the IC50 in assay [2] worked out at 5.17 µM; in [4] it was 16.7 µM.

`CC(N)CSc1cccc(Br)c1` (stereo unspecified): the Ka is 2.9 µM in assay [1]; over 100 µM in assay [3]; 77.9 µM in assay [5]; 87.9 µM in assay [6]; 30.9 µM in assay [7]; 11.5 µM in [8]. For the same compound, the Ka in [9] was 49.3 µM; in assay [10], 12.9 µM; in [11] it was 91.7 µM; in assay [12] it was 2.2 µM; in assay [13], 11.4 µM; in assay [14], 13.5 µM. Also, in assay [2], the IC50 was 7.82 µM.

`Cc1cccc(C)c1[Se]CC(C)N` (stereo unspecified): the Ka is 1.1 µM in assay [1]; over 100 µM in [3]; 81.2 µM in assay [5]; 78.2 µM in [6]; 31.4 µM in [7]; 22.7 µM in [8]. Besides, the Ka in assay [9] is 83.3 µM; in [10], 20.9 µM; in assay [11] it was 90.8 µM; in assay [12], 9.5 µM; in [13], 21.4 µM; in [14], 6 µM. Also, the IC50 came to 1.68 µM in assay [2] and 2.79 µM in assay [4].

Regarding `Cc1ccc([Se]CC(C)N)cc1` (stereo unspecified), the Ka in [1] was 8.3 µM; in assay [3] it was over 100 µM; in [5] it was 82.5 µM; in assay [6], 89.7 µM; in assay [7] it was 30.5 µM; in assay [8] it was 15.7 µM. The Ka in assay [9] is 68.6 µM; in [10], 9.1 µM; in assay [11], 20.3 µM; in assay [12] it was 2.2 µM; in assay [13] it was 10.4 µM; in assay [14], 5.2 µM. Besides, the half-inhibitory concentration (IC50) is 2.03 µM in assay [2] and 36.5 µM in [4].

Regarding `COc1ccc([Se]CC(C)N)cc1` (stereo unspecified), the Ka in [1] is 8.7 µM; in assay [3], over 100 µM; in assay [5], 73.2 µM; in [6], 68.8 µM; in assay [7] it was 46.4 µM; in [8], 25.8 µM. The Ka was 60.4 µM in assay [9]; 20.3 µM in assay [10]; 66.8 µM in [11]; 8.7 µM in assay [12]; 23.3 µM in assay [13]; 21.4 µM in assay [14]. Moreover, the IC50 in assay [2] is 1.21 µM; in [4], 36.8 µM.

As to `CC(N)C[Te]c1ccccc1` (stereo unspecified), the Ka is 3.2 µM in [1]; over 100 µM in [3]; 22.2 µM in assay [5]; 52.5 µM in assay [6]; 73.1 µM in assay [7]; 21.7 µM in assay [8]. In addition, the Ka is 49.7 µM in assay [9]; 14.2 µM in assay [10]; 59.7 µM in assay [11]; 5.9 µM in assay [12]; 41.2 µM in assay [13]; 9.9 µM in assay [14]. Moreover, the IC50 in [2] was found to be 25.4 µM.

For the compound `CC(N)CSc1ccc(Br)cc1` (stereo unspecified), the Ka in assay [1] is 3.8 µM; in [3], over 100 µM; in [5], 63.3 µM; in [6] it was 72.9 µM; in assay [7], 61.6 µM; in [8], 22.7 µM. In addition, the Ka in assay [9] came out at 54.4 µM; in [10], 12.4 µM; in assay [11] it was 5.4 µM; in [12], 7.4 µM; in assay [13], 14.8 µM; in assay [14], 7.7 µM. In addition, in [2], the IC50 was 3.89 µM.

Consider `CC(N)C[Se]c1ccc(F)cc1` (stereo unspecified), for which the Ka in assay [1] was 2.6 µM; in assay [3] it was over 100 µM; in assay [5], 22.8 µM; in [6], 90.6 µM; in assay [7], 48.5 µM; in assay [8], 20.2 µM. Besides, the Ka is 46.9 µM in assay [9]; 13.1 µM in assay [10]; 13.1 µM in assay [11]; 6.1 µM in assay [12]; 13.4 µM in assay [13]; 19.6 µM in [14]. For the same compound, the IC50 in assay [2] was determined as 10.5 µM; in assay [4] it was 13.4 µM.

As for `Cc1ccc([Te]CC(C)N)cc1` (stereo unspecified), the Ka was 2.4 µM in assay [1]; over 100 µM in assay [3]; 74.4 µM in assay [5]; 80.4 µM in assay [6]; 23.6 µM in assay [7]; 15.7 µM in assay [8]. Further, the Ka in assay [9] worked out at 82.7 µM; in assay [10] it was 4 µM; in assay [11], 73.5 µM; in [12] it was 5.3 µM; in assay [13], 21.9 µM; in [14] it was 8.2 µM. In assay [2], the IC50 was 6.66 µM.

As to `COc1cc([Te]CC(C)N)cc(OC)c1OC` (stereo unspecified), the Ka in assay [1] is 1.2 µM; in assay [3], over 100 µM; in assay [5], 85.2 µM; in assay [6] it was 32.7 µM; in assay [7], 69.2 µM; in assay [8], 29.5 µM. Besides, the Ka in assay [9] is 58.3 µM; in [10], 9.4 µM; in assay [11] it was 60.6 µM; in assay [12], 4.4 µM; in [13], 14.3 µM; in [14], 9.5 µM.

Turning to `COc1ccc([Te]CC(C)N)cc1` (stereo unspecified), the Ka was 9.5 µM in assay [1]; over 100 µM in [3]; 47.9 µM in [5]; 52.8 µM in assay [6]; 37.8 µM in assay [7]; 22.5 µM in assay [8]. Besides, the Ka in [9] stood at 38.2 µM; in [10] it was 3.3 µM; in [11] it was 77.3 µM; in [12], 8.2 µM; in [13] it was 44.9 µM; in [14] it was 4.6 µM. Also, the IC50 is 14 µM in assay [2] and 84.2 µM in assay [4].

As to `CC(N)C[Se]c1ccc(N(C)C)cc1` (stereo unspecified), the Ka in assay [1] worked out at 6.7 µM; in [3] (filed as activator), 45.1 µM; in [5], 70.1 µM; in assay [6] it was 58.5 µM; in assay [7] it was 76.5 µM; in assay [8], 21.8 µM. Moreover, the Ka in [9] amounted to 44.1 µM; in assay [10], 14 µM; in assay [11], 72.6 µM; in assay [12] it was 9.4 µM; in assay [13], 12.1 µM; in assay [14], 22.1 µM. For the same compound, the concentration for half-maximal inhibition (IC50) was 7.15 µM in assay [2] and 21.3 µM in [4].

What is called IC50 is the concentration needed to halve the response being measured.
